Measurements collected from several papers.
Protocols differ between the studies behind these lines.
Target: MAP/microtubule affinity-regulating kinase 3 (MARK3, Homo sapiens, UniProt P27448)

| SMILES | observed | technique | concentration | remaining binding [%] |
| --- | --- | --- | --- | --- |
| CO[C@H]1CC[C@H](CNc2ccc(S(=O)(=O)NC(=O)c3ccc(N4CCN(CC5=C(c6ccc(Cl)cc6)CC(C)(C)CC5)CC4)cc3Oc3cnc4[nH]ccc4c3)cc2[N+](=O)[O-])CC1 | cell-free assay | competition with immobilised ligand | 1 µM | 96 |
| O=C(c1ccc(Nc2nccc(-c3cc4ccccc4s3)n2)cc1)N1CCC(N2CCCC2)CC1 | binding | competition with immobilised ligand | 1 µM | 100 |
| CN(c1nccc(-c2cnn3ncccc23)n1)C1CC1 | binding | – | 1 µM | 100 |
| COc1cc(-c2cn(C3CCc4ccccc4N(CC(F)(F)F)C3=O)nn2)ccc1-n1ccc(C)n1 (stereo not shown) | cell-free assay | competition with immobilised ligand | 1 µM | 100 |
| O=C(NCC1CCOCC1)c1n[nH]cc1NC(=O)c1c(F)cccc1F | binding | competition with immobilised ligand | 1 µM | 100 |
| C[C@@H](c1ccc(-n2cnc3c(N)ncnc32)cc1)N1CCc2nn(C)c(Cc3ccccc3)c2C1=O | binding | competition with immobilised ligand | 0.1 µM | 93 |
| COc1cnc(Nc2cccc(S(N)(=O)=O)c2)nc1N1CCN(c2ccccc2)CC1 | binding | competition with immobilised ligand | 1 µM | 100 |
| C[C@@H]1CN(c2ccc3ncc(-c4ccc5[nH]nc(C6CC6)c5c4)n3n2)C[C@H](C)O1 | binding | competition with immobilised ligand | 50 nM | 100 |
| c1cncc(-c2cccc(Nc3nccc(NC4CCCCC4)n3)c2)c1 | binding | competition with immobilised ligand | 10 µM | 99 |
| C[C@@H]1CCN(c2nccc(-c3cnn4ncccc34)n2)C1 | binding | – | 1 µM | 100 |
| C[C@@H]1CN(c2cc(-c3nn(C)c4ccc(OC5(C)CC5)cc34)ncn2)C[C@H](C)O1 | cell-free assay | competition with immobilised ligand | 1 µM | 100 |
| O=C(c1ccc(Nc2ncc(Cl)c(-c3ccc(Cl)s3)n2)cc1)N1CCC(N2CCCC2)CC1 | binding | competition with immobilised ligand | 1 µM | 100 |
| CCc1ccccc1C(=O)Nc1n[nH]c2c(C)c(F)c(C3C(C#N)=C(C)N(C)C(C)=C3C#N)cc12 | cell-free assay | competition with immobilised ligand | 1 µM | 30 |
| N[C@H]1CCN(c2nccc(-c3cnn4ncccc34)n2)C1 | binding | – | 1 µM | 57 |
| CC(=O)Nc1c(C(C)=O)c(=O)n(C)c2nc(-c3ccc(Cl)cc3Cl)c(-c3ccc(Cl)cc3)cc12 | cell-free assay | competition with immobilised ligand | 1 µM | 100 |
| F[C@@H]1CCN(c2nccc(-c3cnn4ncccc34)n2)C1 | binding | – | 1 µM | 100 |
